Laboratory results published in ChEMBL document CHEMBL4052595, “Application of Residual Dipolar Couplings and Selective Quantitative NOE to Establish the Structures of Tetranortriterpenoids from Xylocarpus rumphii” (J Nat Prod, 2017).
The source made the active and inactive calls.

What was measured:
Format in all cases: functional, cell-based
ACHN = assay: Growth inhibition of human ACHN cells at 10^-5 M incubated for 48 hrs by sulforhodamine B assay
In short: (§1)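 Run in the NCI59 one-dose cell-line screen, with each compound tested at a single concentration of 1 × 10−5 M.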

SW-620 = assay: Growth inhibition of human SW620 cells at 10^-5 M incubated for 48 hrs by sulforhodamine B assay
In short: (§2)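 Tested at a single concentration of 1 × 10−5 M as part of the NCI59 cell-line one-dose screen.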

NCI-H522 = assay: Growth inhibition of human NCI-H522 cells at 10^-5 M incubated for 48 hrs by sulforhodamine B assay; in short: as §1
SNB-19 = assay: Growth inhibition of human SNB19 cells at 10^-5 M incubated for 48 hrs by sulforhodamine B assay; in short: as §1
NCI/ADR-RES = assay: Growth inhibition of human NCI/ADR-RES cells at 10^-5 M incubated for 48 hrs by sulforhodamine B assay; in short: as §1
U-251 = assay: Growth inhibition of human U251 cells at 10^-5 M incubated for 48 hrs by sulforhodamine B assay; in short: as §2
K562 = assay: Growth inhibition of human K562 cells at 10^-5 M incubated for 48 hrs by sulforhodamine B assay; in short: as §1
MDA-MB-435 = assay: Growth inhibition of human MDA-MB-435 cells at 10^-5 M incubated for 48 hrs by sulforhodamine B assay; in short: as §1
MDA-MB-231 = assay: Growth inhibition of human MDA-MB-231 cells at 10^-5 M incubated for 48 hrs by sulforhodamine B assay; in short: as §1
SF-268 = assay: Growth inhibition of human SF268 cells at 10^-5 M incubated for 48 hrs by sulforhodamine B assay; in short: as §1
SK-MEL-5 = assay: Growth inhibition of human SK-MEL-5 cells at 10^-5 M incubated for 48 hrs by sulforhodamine B assay; in short: as §1
OVCAR-4 = assay: Growth inhibition of human OVCAR4 cells at 10^-5 M incubated for 48 hrs by sulforhodamine B assay; in short: as §1
SF-295 = assay: Growth inhibition of human SF295 cells at 10^-5 M incubated for 48 hrs by sulforhodamine B assay; in short: as §1
PC-3 = assay: Growth inhibition of human PC3 cells at 10^-5 M incubated for 48 hrs by sulforhodamine B assay; in short: as §1
LOX IMVI = assay: Growth inhibition of human LOXIMVI cells at 10^-5 M incubated for 48 hrs by sulforhodamine B assay; in short: as §1
NCI-H226 = assay: Growth inhibition of human NCI-H226 cells at 10^-5 M incubated for 48 hrs by sulforhodamine B assay; in short: as §1
NCI-H322M = assay: Growth inhibition of human NCI-H322M cells at 10^-5 M incubated for 48 hrs by sulforhodamine B assay; in short: as §1
SR = assay: Growth inhibition of human SR cells at 10^-5 M incubated for 48 hrs by sulforhodamine B assay; in short: as §1
NCI-H23 = assay: Growth inhibition of human NCI-H23 cells at 10^-5 M incubated for 48 hrs by sulforhodamine B assay; in short: as §1
HL-60(TB) = assay: Growth inhibition of human HL-60(TB) cells at 10^-5 M incubated for 48 hrs by sulforhodamine B assay
In short: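 Run in the NCI59 cell-line one-dose screen, with each compound tested at a single concentration of 1 × 10−5 M.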

HOP-62 = assay: Growth inhibition of human HOP62 cells at 10^-5 M incubated for 48 hrs by sulforhodamine B assay; in short: as §1
A498 = assay: Growth inhibition of human A498 cells at 10^-5 M incubated for 48 hrs by sulforhodamine B assay; in short: as §1
EKVX = assay: Growth inhibition of human EKVX cells at 10^-5 M incubated for 48 hrs by sulforhodamine B assay; in short: as §1
CAKI-1 = assay: Growth inhibition of human Caki1 cells at 10^-5 M incubated for 48 hrs by sulforhodamine B assay; in short: as §1
Hs-578T = assay: Growth inhibition of human Hs 578T cells at 10^-5 M incubated for 48 hrs by sulforhodamine B assay; in short: as §1
UACC-257 = assay: Growth inhibition of human UACC257 cells at 10^-5 M incubated for 48 hrs by sulforhodamine B assay; in short: as §2
SNB-75 = assay: Growth inhibition of human SNB75 cells at 10^-5 M incubated for 48 hrs by sulforhodamine B assay; in short: as §1
M14 = assay: Growth inhibition of human M14 cells at 10^-5 M incubated for 48 hrs by sulforhodamine B assay; in short: as §1
IGROV-1 = assay: Growth inhibition of human IGROV1 cells at 10^-5 M incubated for 48 hrs by sulforhodamine B assay; in short: as §1
OVCAR-5 = assay: Growth inhibition of human OVCAR5 cells at 10^-5 M incubated for 48 hrs by sulforhodamine B assay; in short: as §1
HCT-15 = assay: Growth inhibition of human HCT15 cells at 10^-5 M incubated for 48 hrs by sulforhodamine B assay; in short: as §1
RXF 393 = assay: Growth inhibition of human RXF393 cells at 10^-5 M incubated for 48 hrs by sulforhodamine B assay; in short: as §1
MCF7 = assay: Growth inhibition of human MCF7 cells at 10^-5 M incubated for 48 hrs by sulforhodamine B assay; in short: as §1
COLO 205 = assay: Growth inhibition of human COLO205 cells at 10^-5 M incubated for 48 hrs by sulforhodamine B assay; in short: as §1
BT-549 = assay: Growth inhibition of human BT549 cells at 10^-5 M incubated for 48 hrs by sulforhodamine B assay; in short: as §1
UACC-62 = assay: Growth inhibition of human UACC62 cells at 10^-5 M incubated for 48 hrs by sulforhodamine B assay; in short: as §2
DU-145 = assay: Growth inhibition of human DU145 cells at 10^-5 M incubated for 48 hrs by sulforhodamine B assay; in short: as §1
HOP-92 = assay: Growth inhibition of human HOP92 cells at 10^-5 M incubated for 48 hrs by sulforhodamine B assay; in short: as §1
KM12 = assay: Growth inhibition of human KM12 cells at 10^-5 M incubated for 48 hrs by sulforhodamine B assay; in short: as §1
MOLT-4 = assay: Growth inhibition of human MOLT4 cells at 10^-5 M incubated for 48 hrs by sulforhodamine B assay; in short: as §1
SK-MEL-2 = assay: Growth inhibition of human SK-MEL-2 cells at 10^-5 M incubated for 48 hrs by sulforhodamine B assay; in short: as §1
CCRF-CEM = assay: Growth inhibition of human CCRF-CEM cells at 10^-5 M incubated for 48 hrs by sulforhodamine B assay; in short: as §1
SN12C = assay: Growth inhibition of human SN12C cells at 10^-5 M incubated for 48 hrs by sulforhodamine B assay; in short: as §1
UO-31 = assay: Growth inhibition of human UO31 cells at 10^-5 M incubated for 48 hrs by sulforhodamine B assay; in short: as §2
T47D = assay: Growth inhibition of human T47D cells at 10^-5 M incubated for 48 hrs by sulforhodamine B assay; in short: as §2
A549 = assay: Growth inhibition of human A549/ATCC cells at 10^-5 M incubated for 48 hrs by sulforhodamine B assay; in short: as §1
HCT-116 = assay: Growth inhibition of human HCT116 cells at 10^-5 M incubated for 48 hrs by sulforhodamine B assay; in short: as §1
NCI-H460 = assay: Growth inhibition of human NCI-H460 cells at 10^-5 M incubated for 48 hrs by sulforhodamine B assay; in short: as §1
SK-MEL-28 = assay: Growth inhibition of human SK-MEL-28 cells at 10^-5 M incubated for 48 hrs by sulforhodamine B assay; in short: as §1
OVCAR-3 = assay: Growth inhibition of human OVCAR3 cells at 10^-5 M incubated for 48 hrs by sulforhodamine B assay; in short: as §1
HT-29 = assay: Growth inhibition of human HT-29 cells at 10^-5 M incubated for 48 hrs by sulforhodamine B assay; in short: as §1
786-0 = assay: Growth inhibition of human 786-0 cells at 10^-5 M incubated for 48 hrs by sulforhodamine B assay; in short: as §1
SK-OV-3 = assay: Growth inhibition of human SKOV3 cells at 10^-5 M incubated for 48 hrs by sulforhodamine B assay; in short: as §1
OVCAR-8 = assay: Growth inhibition of human OVCAR8 cells at 10^-5 M incubated for 48 hrs by sulforhodamine B assay; in short: as §1
RPMI-8226 = assay: Growth inhibition of human RPMI8226 cells at 10^-5 M incubated for 48 hrs by sulforhodamine B assay; in short: as §1
SF-539 = assay: Growth inhibition of human SF539 cells at 10^-5 M incubated for 48 hrs by sulforhodamine B assay; in short: as §1
HCC 2998 = assay: Growth inhibition of human HCC2998 cells at 10^-5 M incubated for 48 hrs by sulforhodamine B assay; in short: as §1
TK-10 = assay: Growth inhibition of human TK10 cells at 10^-5 M incubated for 48 hrs by sulforhodamine B assay; in short: as §2

Measured: growth inhibition (GI)

CC[C@H](C)C(=O)O[C@@H]1[C@@H]2[C@@H](OC(=O)[C@@H](C)CC)[C@@]34O[C@]2(O)[C@@](C)([C@@H](CC(=O)OC)C1(C)C)[C@H]3CC[C@]1(C)C4=CC(=O)O[C@H]1C1=CC(O)OC1=O (stereo partly drawn)
inactive: all assays above
